Consider eleven compounds from ChEMBL document CHEMBL1141843, “Sesquiterpene esters from Celastrus orbiculatus and their structure-activity relationship on the modulation of multidrug resistance” (J Nat Prod, 1999).

In assay [1] the test system is KB-V1. The assay is described as follows: Reversal of P-glycoprotein-mediated multidrug resistance assessed as ratio of vinblastine IC50 for drug-resistant human KB-V1 cells to vinblastine IC50 for human drug-sensitive KB-3-1 cells at 10 uM after 48 hrs by SRB method. The assay is classed as cell-based. The method, boiled down: (§1)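 KB-3-1 and resistant KB-V1 cells seeded overnight, then treated for 48 h with a concentration range of adriamycin, vinblastine or taxol plus 10 μM modulator. Growth read by SRB at 570 nm and IC50 taken against vehicle controls. Relative resistance = IC50 in KB-V1 / IC50 in KB-3-1.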
(The SRB assay estimates cell density from bound dye.)

Assay [2] deals with KB-V1. The assay can be described thus: Reversal of P-glycoprotein-mediated multidrug resistance assessed as ratio of taxol IC50 for drug-resistant human KB-V1 cells to taxol IC50 for human drug-sensitive KB-3-1 cells at 10 uM after 48 hrs by SRB method. The assay is classed as cell-based. The method, boiled down:
as §1

The nature of assay [3]: Cytotoxicity against human KB31 cells after 48 hrs by SRB method. The assay is classed as functional, cell-based. The following applies: KB 3-1, 48 h. The method, boiled down: (§2)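 KB-3-1 and KB-V1 cells grown in DMEM with 2 mM L-glutamine and 10% heat-inactivated FCS at 37 °C, 5% CO2. KB-V1 kept under VLB. 2.5-5.0×10^3 cells/well seeded in 5% FCS medium, attached overnight, then exposed to compound for 48 h. Vehicle was DMSO or MeOH, final <0.5%. Read by SRB: TCA fixation, 0.4% SRB stain, Tris solubilization, absorbance at 570 nm. Mean ± S.D. of two experiments.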

A short description of assay [4]: Cytotoxicity against vinblastine resistant human KBV1 cells after 48 hrs by SRB method. The assay is classed as functional, cell-based. The following applies: KB-V1, 48 h. An outline of the steps:
as §2

Assay [5] is described as follows: Cytotoxicity against vinblastine resistant human KBV1 cells after 48 hrs in presence of 100 nM vinblastine by SRB method. It counts as functional, cell-based. The following applies: KB-V1, 48 h. The method, boiled down: as §2
The test system of assay [6] is KB-V1. The assay can be described thus: Reversal of P-glycoprotein-mediated multidrug resistance assessed as ratio of IC50 for human KB-V1 cells to IC50 for human KB-V1 cells in presence of 100 nM vinblastine. It counts as cell-based. The method, boiled down:
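KB-V1 cells given compound alone or with 100 nM vinblastine for 48 h. Growth read by SRB at 570 nm and IC50 taken against vehicle controls. Enhancement factor = IC50 in KB-V1 without VLB / IC50 with VLB. Mean ± S.D. of two experiments.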

The subject of assay [7] is KB-V1. The assay can be described thus: Reversal of P-glycoprotein-mediated multidrug resistance assessed as ratio of adriamycin IC50 for drug-resistant human KB-V1 cells to adriamycin IC50 for human drug-sensitive KB-3-1 cells at 10 uM after 48 hrs by SRB method. The assay is classed as cell-based. The method, boiled down: as §1

Each structure is given as a SMILES string.

For orientation: IC50 means the concentration needed to halve the response being measured. For the compound `CC(=O)OC[C@]12[C@@H](OC(=O)c3ccccc3)C[C@@H]3[C@@H](OC(C)=O)[C@]1(OC3(C)C)[C@H](C)C[C@H](OC(=O)c1ccccc1)[C@@H]2OC(C)=O`, the Ratio IC50 in the assay on KB-V1 [1] was found to be 2.7; with KB-V1 [2], 3.9; with KB-V1 [6] it was 57.2; in the assay on KB-V1 [7], 1.4. In addition, the IC50 was 27.3 µM in assay [3], 28.6 µM in assay [4] and 0.5 µM in assay [5].
Take `CC(=O)OC[C@@]12[C@@H](OC(C)=O)CC[C@@H](C)[C@]13OC(C)(C)[C@H](C[C@@H]2OC(=O)c1ccccc1)[C@H]3OC(C)=O`: the Ratio IC50 with KB-V1 [1] is 12.9; in the assay on KB-V1 [2], 10; in the assay with KB-V1 [6], 79.4; with KB-V1 [7] it was 5.5. The IC50 in assay [3] turned out to be 85.3 µM; in assay [4] it was 79.4 µM; in assay [5], 1 µM.
As to `CC(=O)O[C@H]1CC[C@@H](C)[C@]23OC(C)(C)[C@H](C[C@H](OC(=O)c4ccccc4)[C@]12C)[C@H]3OC(=O)c1ccccc1`, the IC50 in assay [3] came out at 10.5 µM; in assay [4] it was 12.3 µM; in assay [5] it was 1.9 µM. The Ratio IC50 with KB-V1 [6] is 6.4.
For the compound `CC(=O)O[C@H]1C[C@@H](C)[C@]23OC(C)(C)[C@H](C[C@H](OC(=O)c4ccccc4)[C@]2(C)[C@H]1OC(C)=O)[C@H]3OC(C)=O`, the Ratio IC50 in the assay on KB-V1 [1] is 2.3; in the assay on KB-V1 [2], 3.7; in the assay with KB-V1 [6] it was 87; in the assay with KB-V1 [7], 8.3. Further, the 50% inhibitory concentration (IC50) in assay [3] stood at 41.3 µM; in assay [4], 34.8 µM; in assay [5] it was 0.4 µM.
Turning to `CC(=O)O[C@H]1C[C@@H](C)[C@]23OC(C)(C)[C@H](C[C@H](OC(=O)c4ccccc4)[C@]2(C)[C@H]1OC(C)=O)[C@H]3OC(=O)c1ccccc1` [ORBICULIN A], the Ratio IC50 amounted to 0.9 with KB-V1 [1], 1.2 in the assay with KB-V1 [2], 80 with KB-V1 [6] and 3 in the assay with KB-V1 [7]. Besides, the IC50 in assay [3] stood at 31.6 µM; in assay [4] it was 32 µM; in assay [5], 0.4 µM.
Take `CC(=O)O[C@H]1CC[C@@H](C)[C@]23OC(C)(C)[C@H](C[C@H](OC(=O)c4ccccc4)[C@]12C)[C@H]3OC(=O)c1ccco1` [ORBICULIN B]: the figures for the IC50 in assay [3], in assay [4] and in assay [5] were 268 µM, 246 µM and 19.6 µM, respectively. The Ratio IC50 in the assay with KB-V1 [6] was 12.5.
The corresponding values for `CC(=O)O[C@H]1CC[C@@H](C)[C@]23OC(C)(C)[C@H](C[C@H](OC(=O)c4ccco4)[C@]12C)[C@H]3OC(=O)c1ccccc1` [ORBICULIN C] are 8.6 µM, 9.6 µM, 1 µM and 9.6.
The corresponding values for `CC(=O)O[C@H]1CC[C@@H](C)[C@]23OC(C)(C)[C@H](C[C@H](OC(=O)c4ccco4)[C@]12C)[C@H]3OC(=O)c1ccco1` [ORBICULIN D] are 16.8 µM, 17.8 µM, 1.2 µM and 14.8.
As for `CC(=O)O[C@H]1C[C@@H](C)[C@]23OC(C)(C)[C@H](C[C@H](OC(=O)c4ccccc4)[C@]2(C)[C@H]1OC(C)=O)[C@H]3OC(=O)c1ccco1` [ORBICULIN E], the Ratio IC50 in the assay on KB-V1 [1] is 1.6; with KB-V1 [2], 2.6; in the assay on KB-V1 [6] it was 66.2; with KB-V1 [7], 1.8. For the same compound, the IC50 in assay [3] worked out at 28.3 µM; in assay [4], 33.1 µM; in assay [5] it was 0.5 µM.
Turning to `CC(=O)O[C@H]1[C@@H](OC(=O)c2ccco2)C[C@@H](C)[C@]23OC(C)(C)[C@H](C[C@H](OC(=O)c4ccccc4)[C@]12C)[C@H]3OC(=O)c1ccco1` [ORBICULIN F], the Ratio IC50 in the assay with KB-V1 [1] was found to be 8.9; in the assay on KB-V1 [2] it was 11; with KB-V1 [6], 35.7; in the assay on KB-V1 [7], 4.4. The results for the IC50 in assay [3], in assay [4] and in assay [5] were 32.4 µM, 39.3 µM and 1.1 µM, respectively.
For `CC(=O)O[C@H]1[C@@H](OC(=O)c2ccccc2)C[C@@H](C)[C@]23OC(C)(C)[C@H](C[C@H](OC(=O)c4ccccc4)[C@]12C)[C@H]3OC(=O)c1ccccc1` [ORBICULIN G], the Ratio IC50 with KB-V1 [1] was found to be 168; in the assay with KB-V1 [2], 143; in the assay with KB-V1 [6], 5.9; with KB-V1 [7], 153. Besides, the IC50 worked out at 26.4 µM in assay [3], 28.6 µM in assay [4] and 4.8 µM in assay [5].
